High-throughput results (PubChem BioAssay)
MrgX1 ag: agonists of human MrgX1 receptor; Q96LB2; MrgX1-HEK293 cells, Fluo-4 calcium fluorescence, agonist mode; stronger effect = higher value; B-score at 10 µM; hit rate 0.44% among 310,000; AID 588627;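 active = calcium response B-score plate-corrected fluorescence ratio at least 3 library SD, with starting fluorescence B-score inside 5 SD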
Target sequence (Q96LB2 whole entry, looked up): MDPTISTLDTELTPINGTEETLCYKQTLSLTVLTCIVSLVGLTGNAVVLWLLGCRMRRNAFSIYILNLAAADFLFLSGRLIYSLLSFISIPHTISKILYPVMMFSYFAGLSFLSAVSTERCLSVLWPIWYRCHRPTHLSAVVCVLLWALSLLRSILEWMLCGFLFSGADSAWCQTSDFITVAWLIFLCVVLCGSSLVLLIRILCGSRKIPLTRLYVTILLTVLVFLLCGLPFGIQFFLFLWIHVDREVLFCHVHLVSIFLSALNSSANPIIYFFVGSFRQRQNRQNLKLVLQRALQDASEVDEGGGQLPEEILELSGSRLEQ
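System – MrgX1-expressing HEK293 cells · Incubation – cells plated overnight, dye loaded 0.5 h 37 °C, 0.5 h room temperature · Technique – kinetic Fluo-4 NW fluorescence of intracellular calcium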
PHOSPHO1 inh: blocks human PHOSPHO1 phosphatase activity. hit rate 1.1% among 290,000. Q8TCT1. recombinant PHOSPHO1, absorbance phosphatase assay. inhibition, % at 13.3 µM; in the data active = inhibition above about 60%
Target sequence (Q8TCT1 whole entry, looked up): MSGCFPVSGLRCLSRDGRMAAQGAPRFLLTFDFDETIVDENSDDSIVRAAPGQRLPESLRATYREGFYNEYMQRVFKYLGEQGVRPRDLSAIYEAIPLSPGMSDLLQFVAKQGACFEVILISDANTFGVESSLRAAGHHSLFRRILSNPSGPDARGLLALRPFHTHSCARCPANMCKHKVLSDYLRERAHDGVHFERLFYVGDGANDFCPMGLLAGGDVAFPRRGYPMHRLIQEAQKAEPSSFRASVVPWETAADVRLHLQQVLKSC
RGS4 pot: RGS4 potentiation or activation; AID 463111; B-score at 10 µM; HEK293 M3R/inducible RGS4, carbachol calcium flux Fluo4; stronger effect = lower value; hit rate 0.92% among 310,000;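 active = B-score of the integrated calcium signal more than 4 SD below the library mean, with starting fluorescence not abnormally high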;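 note: negative B-score means reduced calcium response which marks RGS4 activation or potentiation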
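Assay system: HEK293 FlpIn-TREx cells, stable M3R, doxycycline-inducible RGS4 / Probe or stimulus: carbachol, ECmax concentration / Times: overnight RGS4 induction, 30 min dye load 37 °C, 20 min compound RT / Signal: kinetic calcium fluorescence imaging with Fluo4-AM dye, 2 µM / Measure: Agonist-evoked peak-minus-minimum fluorescence over baseline, integrated ratio, B score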
MrgX1 antagonist: blocks BAM8-22 activation of human MrgX1 receptor | MRGX1-HEK293 calcium flux, Fluo-4, BAM8-22 antagonism; stronger effect = lower value | B-score at 10 µM | AID 588676 | hit rate 1.3% among 310,000;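 active = calcium-response B-score plate-corrected more than 3 library SD below zero, starting fluorescence within 5 deviations, no agonist response on first addition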;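 note: peak minus trough fluorescence over baseline after final BAM8-22 challenge near maximal dose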
RGS4 inh: human RGS4 inhibition | AID 463165 | HEK293 M3R/RGS4 inducible, Fluo-4 calcium flux; stronger effect = higher value; triggered by carbachol at its EC20 | P49798 | hit rate 0.45% among 310,000 | B-score at 10 µM;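 active = B-score, a plate-corrected calcium signal, over three deviations above library mean, with baseline fluorescence within five deviations of library mean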;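 note: RGS4 expression induced by doxycycline in cells with stable M3 receptor; B-score is computed from the integrated fluorescence ratio over baseline after carbachol; higher B-score means a larger calcium signal and so more RGS4 inhibition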
MrgX1 PAM: allosterically activates human MrgX1 receptor signaling | Q96LB2 | MrgX1-HEK293, Fluo-4 calcium flux, FDSS; stronger effect = higher value | B-score at 10 µM | hit rate 0.63% among 310,000 | AID 588675;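 active = plate-corrected calcium response at least 3 library SD above typical, normal starting fluorescence, not activating the receptor alone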;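 note: compound read alongside a low EC10 to EC30 dose of BAM8-22 agonist; peak minus trough fluorescence over baseline measured at the second addition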
RGS4 block valid: validation of RGS4 inhibitors; shares compounds with RGS4 inh; HEK293 M3R/RGS4, carbachol calcium Fluo-4 fluorescence; carbachol added at its EC20; 0 = buffer wells, 100 = carbachol control; calcium response, % at 10 µM; hit rate 65% among 1,700;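 active = duplicate-averaged calcium response above the buffer-only control mean plus 5 SD of those controls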;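 note: integrated fluorescence ratio F max minus min over baseline F0; higher response in RGS4-induced cells means RGS4 inhibition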
RGS4 uninduced: checks RGS4 inhibitor effects in non-induced HEK293 M3R cells; shares compounds with RGS4 inh; carbachol calcium Fluo-4; submaximal (EC20) carbachol stimulus; buffer wells 0%, carbachol control wells 100%; activity (percent), % at 10 µM; hit rate 20% among 1,900; AID 493000; call rule not given here;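 note: RGS4 induction absent so cells express M3R without RGS4; higher means more calcium signal and flags a non-specific hit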
M3R basal Ca ctr: signal in non-induced cells without carbachol, RGS4 inhibitor counter-screen | AID 493001 | calcium response (agonist-mode artifact), % at 10 µM | HEK293 M3R/RGS4 non-induced, Fluo-4 calcium, no carbachol; normalised: buffer wells 0%, carbachol wells 100% | hit rate 22% among 1,900 | shares compounds with RGS4 inh;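 active = duplicate-averaged calcium rise in uninduced cells above buffer wells' mean plus 5 SD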
A number is an active result; i = inactive; nt = no result given. This is a sample that favours compounds with a hit; in the whole collection about 4.5% have one here.

SMILES	MrgX1 ag	PHOSPHO1 inh	RGS4 pot	MrgX1 antagonist	RGS4 inh	MrgX1 PAM	RGS4 block valid	RGS4 uninduced	M3R basal Ca ctr
CCOc1ccc2nc(Cl)c(/C=C/C(=O)c3ccco3)cc2c1	i	i	i	i	9.51	i	i	40.5%	i
CCC(C)(C)NC(=O)CN(CC1CCCO1)C(=O)CNS(=O)(=O)c1ccccc1 (stereo not drawn)	i	i	i	i	i	i	nt	nt	nt
O=C(CN(C(=O)CNS(=O)(=O)c1ccc(F)cc1)c1ccccc1F)NCc1ccco1	i	i	i	i	4.9	i	i	i	i
COc1ccc(C(C)NC(=O)c2ccncc2)cc1 (stereo not drawn)	i	nt	i	i	i	i	nt	nt	nt
COCCNC(=S)N/N=C(\C)c1ccccc1OC	i	i	i	i	5.69	i	39.5%	i	i
O=C(/C=C/c1ccc(O)cc1)c1ccccc1	i	i	i	i	i	i	nt	nt	nt
Cc1ccc(N=C2NC(=O)/C(=C/c3cccnc3)S2)c(C)c1	i	i	i	i	7.89	i	19.5%	i	i
O=c1[nH]c2cc3c(cc2cc1CN(Cc1cccs1)Cc1nnnn1Cc1ccco1)OCCO3	i	i	i	i	7	i	i	i	i
C/C(=N\OC(=O)c1ccc(F)cc1)c1ccc(F)c(F)c1	i	i	i	i	i	i	nt	nt	nt
N#C/C(=C/c1cccc(O)c1)C(=O)NCc1ccc(Cl)cc1	i	i	i	i	5.93	i	80.0%	73.0%	i
CN(Cc1c(C(=O)N2CCCCCCC2)nc2ccc(Cl)cn12)C1CCOC1 (stereo not drawn)	i	i	i	i	i	i	nt	nt	nt
Cc1ccc(NCC(=O)N/N=C/c2ccc(-c3cccc(C(F)(F)F)c3)o2)cc1	i	i	i	i	28	i	62%	37%	i
COc1ccc(C(CNc2ncnc3sc(C)c(C)c23)N(C)C)cc1 (stereo not drawn)	i	i	i	i	i	i	nt	nt	nt
COc1ccccc1NC(=O)c1ccc2[nH]c(C)c(C)c2c1	i	i	i	i	i	i	nt	nt	nt
CCNC(=S)N1CCN(c2nc(-c3cccc(OC)c3)cs2)CC1	i	nt	i	i	i	i	nt	nt	nt
CNc1nc(N)c([N+](=O)[O-])c(Nc2cccc(Cl)c2)n1	i	i	i	i	15	i	10%	34%	10%
Cc1cccc(Nc2nc(N3CCCCC3)nc(N3CCCCC3)n2)c1	i	i	i	i	9.7	i	48%	55%	i
CN1CCN(C(=O)NC2CCCCC2)CC1	i	i	i	i	i	i	nt	nt	nt
COc1cc2c(cc1OC)C(SC)=NC(C)(C)C2	i	i	i	i	i	i	nt	46%	i
COc1ccc(CN2C(=O)CNC2=S)cc1	i	i	i	i	i	i	nt	nt	nt
Cc1ccc2c(c1)N(CC(=O)NCCC1=CCCCC1)C(=O)c1cccnc1O2	i	i	i	i	i	i	nt	nt	nt
CSCC[C@H](NC(=O)[C@@H]1CSC2c3ccccc3C(=O)N21)C(=O)NC1CCCC1 (stereo partly drawn)	i	i	i	i	i	i	nt	nt	nt
O=C(N/N=C\c1cn[nH]c1-c1ccc(Cl)cc1)c1cccs1	i	i	i	i	i	i	nt	nt	nt
Cc1c(Cc2ccccc2)c(=O)oc2cc(O)cc(O)c12	i	i	i	i	5.5	i	10.0%	i	i
CCn1cc([N+](=O)[O-])c(C(=O)N2N=C(c3ccc(Cl)c(Cl)c3)CC2c2ccccc2O)n1 (stereo not drawn)	i	i	i	i	6.39	i	21.5%	i	i
SMILES	MrgX1 ag	PHOSPHO1 inh	RGS4 pot	MrgX1 antagonist	RGS4 inh	MrgX1 PAM	RGS4 block valid	RGS4 uninduced	M3R basal Ca ctr
COc1ccccc1NC(=O)CSc1nnnn1-c1ccc(C(=O)O)cc1	i	i	i	i	i	i	nt	nt	nt
CCCNC(=O)N1CCCC(C(=O)c2cccc(Cl)c2)C1 (stereo not drawn)	i	i	i	i	i	i	nt	nt	nt
CC(=O)N1CCN(CC(=O)Nc2cc(S(=O)(=O)N3CCOCC3)ccc2C)CC1	i	i	i	i	i	i	nt	nt	nt
CCCC1(c2ccccc2)NC(=O)N(CC(=O)c2[nH]c(C)c(C(=O)OCC)c2C)C1=O (stereo not drawn)	i	i	i	i	i	i	nt	nt	nt
COc1ccc(C(=O)/C(=C/O)N=Nc2ccc(F)cc2)cc1	i	i	i	i	6.76	i	56.0%	128.0%	i
COc1ccc(OC)c(-c2nc3cc4ccccc4cc3nc2-c2ccccc2)c1	i	i	i	i	6.8	i	14%	i	94%
CCOc1ccc(N2C(=O)C3C(c4ccccc4F)NN(C(=O)c4ccc(C)cc4)C3C2=O)cc1 (stereo not drawn)	i	i	i	i	i	i	nt	nt	nt
Cc1cc(N(CCO)CCO)ccc1C(c1ccc(N(CCO)CCO)cc1C)c1ccccc1Cl	i	i	i	i	6	i	16%	i	25%
O=C(CC1SC(=O)NC1=O)Oc1ccc(/C=N/NC(=O)c2ccccc2O)cc1 (stereo not drawn)	i	i	i	i	i	i	nt	nt	nt
Cc1cc(C)cc(OCC(=O)O/N=C(\N)c2cccnc2)c1	nt	i	i	nt	i	nt	nt	nt	nt
O=C(COC(=O)c1ccc(Cl)c(S(=O)(=O)N2CCCCC2)c1)NCC1CCCO1 (stereo not drawn)	i	i	i	i	i	i	nt	nt	nt
O=S(=O)(c1ccccc1)N1N=C(c2ccc(O)cc2)CC1c1ccco1 (stereo not drawn)	i	i	i	i	i	i	nt	nt	nt
CCOC(=O)c1cc2c(ccn2C)n1CC(=O)N(Cc1ccccc1)c1ccccc1	i	i	i	i	i	i	nt	nt	nt
COc1ccc(-n2cccc2/C=C2\C(=N)N3N=C(C(C)C)SC3=NC2=O)cc1	i	i	i	i	i	i	nt	nt	nt
COc1cc(C(=O)OCC(=O)NCCC2=CCCCC2)ccc1OCC(C)C	i	nt	i	i	i	i	nt	nt	nt
Cc1onc(-c2ccccc2)c1NC(=O)N(CCC#N)Cc1cccs1	i	i	i	i	i	i	i	i	i
